Values after ≈ are worked out from the molar mass of the structure shown.
Key:
Candida albicans [1] = assay: Antibiofilm activity against Candida albicans ATCC 10231 assessed as inhibition of biofilm formation by XTT reduction assay; assay type: functional
In short: (§1)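 Biofilm assay after Pierce et al., with compound applied either during biofilm formation or to 24 h pre-formed (mature) biofilm. Read-out is metabolic activity of cells in the biofilm by XTT reduction. BMIC50 is the lowest concentration giving a 50% drop relative to untreated growth control. Tested in triplicate, at least two experiments on separate dates; median reported.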

Candida albicans [2] = assay: Antifungal activity against planktonic form of Candida albicans PMC 1042 by broth microdilution method; assay type: organism-based; details: in vitro
In short: (§2)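 Broth microdilution per CLSI M27-A3 and M27-S4. Strains were grown on Sabouraud dextrose agar at 35°C for 24 h. Final inoculum 1×10^3–5×10^3 cells/mL. Compounds were dissolved in DMSO (final <1%); 1% DMSO served as control. Final range 256–0.25 µg/mL. MIC50 is the lowest concentration giving ≥50% growth inhibition. Three independent experiments in duplicate, median; fluconazole as reference.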

[3] = Toxicity in Galleria mellonella larvae assessed as larval survival at 1000 ug/ml after 72 hrs relative to control
In short: (§3)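 Ten healthy larvae per group, stored at 15°C in the dark. Each got a 20 µL injection into the haemocoel via the last left proleg, with compound freshly made in sterile water containing <1% v/v DMSO. Larvae were incubated at 30°C and survival scored every 24 h; death was no movement on stimulation plus cuticle discolouration. Controls were untreated, pierced-only and vehicle. Mean % survival of two independent experiments.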

Candida albicans [4] = assay: Antibiofilm activity against Candida albicans ATCC 10261 assessed as inhibition of mature biofilm formation by XTT reduction assay; assay type: functional
In short: (§4)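 Biofilm method of Pierce et al. Biofilms were treated either during formation or once mature (24 h preformed). Metabolic activity of the cells within the biofilm was read by XTT reduction. BMIC50 is the lowest concentration giving a 50% drop in metabolic activity versus the untreated growth control. At least two experiments on separate dates, triplicate, reported as median.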

[5] = Toxicity in Galleria mellonella larvae assessed as larval survival at 100 ug/ml after 72 hrs relative to control; in short: as §3
[6] = Toxicity in Galleria mellonella larvae assessed as larval survival at 10 ug/ml after 48 hrs relative to control; in short: as §3
Candida albicans [7] = assay: Antibiofilm activity against Candida albicans PMC 1042 assessed as inhibition of mature biofilm formation by XTT reduction assay; assay type: functional; in short: as §4
Candida albicans [8] = assay: Antibiofilm activity against Candida albicans PMC 1082 assessed as inhibition of mature biofilm formation by XTT reduction assay; assay type: functional; in short: as §4
[9] = Toxicity in Galleria mellonella larvae assessed as larval survival at 50 ug/ml after 24 hrs relative to control; in short: as §3
[10] = Toxicity in Galleria mellonella larvae assessed as larval survival at 10 ug/ml after 72 hrs relative to control; in short: as §3
[11] = Toxicity in Galleria mellonella larvae assessed as larval survival at 50 ug/ml after 48 hrs relative to control; in short: as §3
[12] = Toxicity in Galleria mellonella larvae assessed as larval survival at 100 ug/ml after 24 hrs relative to control; in short: as §3
[13] = Toxicity in Galleria mellonella larvae assessed as larval survival at 50 ug/ml after 72 hrs relative to control; in short: as §3
[14] = Toxicity in Galleria mellonella larvae assessed as larval survival at 500 ug/ml after 72 hrs relative to control; in short: as §3
[15] = Toxicity in Galleria mellonella larvae assessed as larval survival at 1000 ug/ml after 48 hrs relative to control; in short: as §3
Candida albicans [16] = assay: Antifungal activity against planktonic form of Candida albicans ATCC 10231 by broth microdilution method; assay type: organism-based; details: in vitro
In short: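 CLSI M27-A3 broth microdilution. Cells grown on Sabouraud dextrose agar at 35°C for 24 h; final inoculum 1×10^3–5×10^3 cells/mL. Compounds from DMSO stocks, final DMSO below 1%, final range 256–0.25 µg/mL. Controls were DMSO 1% and fluconazole reference. MIC50 is the lowest concentration giving ≥50% growth inhibition. Three independent experiments in duplicate; median reported.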

[17] = Toxicity in Galleria mellonella larvae assessed as larval survival at 100 ug/ml after 48 hrs relative to control; in short: as §3
[18] = Toxicity in Galleria mellonella larvae assessed as larval survival at 500 ug/ml after 24 hrs relative to control; in short: as §3
[19] = Toxicity in Galleria mellonella larvae assessed as larval survival at 500 ug/ml after 48 hrs relative to control; in short: as §3
[20] = Toxicity in Galleria mellonella larvae assessed as larval survival at 1000 ug/ml after 24 hrs relative to control; in short: as §3
Candida albicans [21] = assay: Antibiofilm activity against Candida albicans PMC 1082 assessed as inhibition of biofilm formation by XTT reduction assay; assay type: functional; in short: as §4
Candida albicans [22] = assay: Antifungal activity against planktonic form of Candida albicans PMC 1082 by broth microdilution method; assay type: organism-based; details: in vitro; in short: as §2
Candida albicans [23] = assay: Antibiofilm activity against Candida albicans PMC 1042 assessed as inhibition of biofilm formation by XTT reduction assay; assay type: functional; in short: as §4
Candida albicans [24] = assay: Antifungal activity against planktonic form of Candida albicans ATCC 10261 by broth microdilution method; assay type: organism-based; details: in vitro; in short: as §2
[25] = Toxicity in Galleria mellonella larvae assessed as larval survival at 10 ug/ml after 24 hrs relative to control; in short: as §3
Candida albicans [26] = assay: Antibiofilm activity against Candida albicans ATCC 10261 assessed as inhibition of biofilm formation by XTT reduction assay; assay type: functional; in short: as §4
Candida albicans [27] = assay: Antibiofilm activity against Candida albicans ATCC 10231 assessed as inhibition of mature biofilm formation by XTT reduction assay; assay type: functional; in short: as §1
[28] = Toxicity in Galleria mellonella larvae assessed as larval survival at 5 ug/ml after 72 hrs relative to control; in short: as §3
[29] = Toxicity in Galleria mellonella larvae assessed as larval survival at 5 ug/ml after 24 hrs relative to control; in short: as §3
[30] = Toxicity in Galleria mellonella larvae assessed as larval survival at 5 ug/ml after 48 hrs relative to control; in short: as §3

SMILES | MBIC50 (Candida albicans [1]) [µg/mL] | MIC50 (Candida albicans [2]) [µg/mL] | MBIC50 (Candida albicans [4]) [µg/mL] | survival at 72 h [5] [%] | survival at 48 h [6] [%] | MBIC50 (Candida albicans [7]) [µg/mL] | MBIC50 (Candida albicans [8]) [µg/mL] | survival at 24 h [9] [%] | survival at 72 h [10] [%] | survival at 48 h [11] [%] | survival at 24 h [12] [%] | survival at 72 h [13] [%] | survival at 72 h [14] [%] | MIC50 (Candida albicans [16]) [µg/mL] | survival at 48 h [17] [%] | survival at 24 h [18] [%] | survival at 48 h [19] [%] | MBIC50 (Candida albicans [21]) [µg/mL] | MIC50 (Candida albicans [22]) [µg/mL] | MBIC50 (Candida albicans [23]) [µg/mL] | other results
CC(C)Cc1ccc(C(C)C(=O)NCCc2c[nH]c3ccccc23)cc1 (stereo unspecified) | 16 | > 256 | 8 | 100 | 100 | 2 | 4 | 100 | 100 | 100 | 100 | 100 | 100 | > 128 | 100 | 100 | 100 | 8 | > 256 | 8 | survival at 72 h [3]: 100%; survival at 48 h [15]: 100%; survival at 24 h [20]: 100%; MIC50 (Candida albicans [24]): > 256 µg/mL; survival at 24 h [25]: 100%; MBIC50 (Candida albicans [26]): 8 µg/mL; MBIC50 (Candida albicans [27]): 8 µg/mL
c1ccc2cc(CNCCc3c[nH]c4ccccc34)ccc2c1 | 8 | 128 (≈ 426 µM) | 8 | 100 | 100 | 2 | 2 | 90 | 100 | 90 | 100 | 90 | 100 | 16 (≈ 53.3 µM) | 100 | 100 | 100 | 8 | 32 (≈ 107 µM) | 8 | survival at 72 h [28]: 100%; survival at 24 h [29]: 100%; survival at 48 h [30]: 100%; MIC50 (Candida albicans [24]): 32 µg/mL (≈ 107 µM); survival at 24 h [25]: 100%; MBIC50 (Candida albicans [26]): 8 µg/mL; MBIC50 (Candida albicans [27]): 2 µg/mL
c1ccc(Oc2ccc(CNCCc3c[nH]c4ccccc34)cc2)cc1 | 2 | 64 (≈ 187 µM) | 8 | 100 | 100 | 2 | 2 | 100 | 100 | 100 | 100 | 100 | 70 | 4 (≈ 11.7 µM) | 100 | 90 | 70 | 8 | 16 (≈ 46.7 µM) | 8 | survival at 72 h [28]: 100%; survival at 24 h [29]: 100%; survival at 48 h [30]: 100%; MIC50 (Candida albicans [24]): 16 µg/mL (≈ 46.7 µM); survival at 24 h [25]: 100%; MBIC50 (Candida albicans [26]): 8 µg/mL; MBIC50 (Candida albicans [27]): 2 µg/mL

From ChEMBL document CHEMBL4400512, “Searching for new agents active against Candida albicans biofilm: A series of indole derivatives, design, synthesis and biological evaluation” (Eur J Med Chem, 2019)
